Measurements: publication PMC11310375 (EJNMMI Radiopharmacy and Chemistry, 2024)
Square brackets hold non-standard residues; d marks the D form. Peptide text beside a SMILES is read from it. * marks the point of attachment. AspCH2OCO(5-Me-thien-2-yl) = Cc1ccc(C(=O)OCC(=O)[C@H](CC(=O)O)N*)s1; Phe(F5) = N[C@@H](Cc1c(F)c(F)c(F)c(F)c1F)C(=O)O; X5 = Cc1cccc(C)c1C(=O)OCC(=O)[C@@H](CC(=O)O)N*; X4 = Cc1ccc(C(=O)OCC(=O)[C@@H](CC(=O)O)N*)s1; X2 = O=C(CCOCCOCCOCCOCCn1cc(CCCF)nn1)*; d(β3hL) = CC(C)C[C@@H](N)CC(=O)O; 3Pal = N[C@@H](Cc1cccnc1)C(=O)O; d3Pal = N[C@H](Cc1cccnc1)C(=O)O; X3 = O=C(CCCc1cn(CCF)nn1)*; X1 = O=C(Cn1cc(CCCF)nn1)*; Ahx = NCCCCCC(=O)O

Key:
[1] = biological target: T1, caspase-3 (Homo sapiens, UniProt P42574); assay: Biochemical inhibition assay, kinact/Ki with AMAC substrate; details: for kinact/KI: read-out: kinact/Ki C3
T1 sequence (P42574 29-175 limits assumed): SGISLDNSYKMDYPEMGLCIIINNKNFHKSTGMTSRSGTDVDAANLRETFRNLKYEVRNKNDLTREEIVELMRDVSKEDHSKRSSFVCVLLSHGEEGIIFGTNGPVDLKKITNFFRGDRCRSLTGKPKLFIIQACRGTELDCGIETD
T1 sequence (P42574 176-277 limits assumed): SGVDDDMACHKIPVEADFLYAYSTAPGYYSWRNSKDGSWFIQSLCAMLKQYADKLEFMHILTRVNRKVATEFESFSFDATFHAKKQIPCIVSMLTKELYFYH
Summary of the method: (§1)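 Continuous fluorogenic inactivation assay with Ac-DEVD-AMAC at 100 μM final. Final enzyme concentrations were 1 nM caspase-3 and 5 nM caspase-7. Enzyme was added to substrate plus inhibitor, and fluorescence (ex 320/em 460) was read immediately. Progress curves were fit to F = -[v₀(1-exp(-kobst))/kobs-Fmax] to give kinact and Ki.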

[2] = biological target: T2, caspase-7 (Homo sapiens, UniProt P55210); assay: as above; details: read-out: kinact/Ki C7
T2 sequence (P55210 24-198 limits assumed): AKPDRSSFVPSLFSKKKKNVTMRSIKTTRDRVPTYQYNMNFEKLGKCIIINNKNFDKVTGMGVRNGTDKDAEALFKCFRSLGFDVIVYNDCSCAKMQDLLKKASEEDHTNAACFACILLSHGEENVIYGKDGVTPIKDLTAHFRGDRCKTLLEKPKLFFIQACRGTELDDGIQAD
T2 sequence (P55210 207-303 limits assumed): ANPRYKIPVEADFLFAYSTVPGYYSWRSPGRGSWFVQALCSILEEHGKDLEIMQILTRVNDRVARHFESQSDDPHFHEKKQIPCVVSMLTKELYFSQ
Summary of the method: as §1

[3] = biological target: T3, caspase-6 (Homo sapiens, UniProt P55212); assay: Biochemical inhibition assay, kinact/Ki with AMAC substrate; details: read-out: kinact/Ki C6
T3 sequence (P55212 24-179 limits assumed): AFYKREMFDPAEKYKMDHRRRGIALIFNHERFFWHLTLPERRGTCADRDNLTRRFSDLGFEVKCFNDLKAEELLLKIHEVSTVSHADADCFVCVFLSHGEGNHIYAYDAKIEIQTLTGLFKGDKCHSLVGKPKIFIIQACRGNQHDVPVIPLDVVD
T3 sequence (P55212 194-293 limits assumed): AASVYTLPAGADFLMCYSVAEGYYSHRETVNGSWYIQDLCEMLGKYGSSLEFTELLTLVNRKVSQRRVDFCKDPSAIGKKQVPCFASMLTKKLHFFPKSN
Summary of the method: (§2)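 Caspase-8 (25 nM), caspase-9 (100 nM) and caspase-10 (20 nM) used Ac-IETD-AMAC; caspase-9 and caspase-10 buffers also had 0.7 M sodium citrate. Caspase-6 (25 nM) used Ac-VEID-AMAC. Fluorescence (ex 320/em 460) was read immediately, and progress curves were fit for kinact and Ki.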

[4] = biological target: caspase-8 (Homo sapiens, UniProt Q14790); assay: as above; details: read-out: kinact/Ki C8
Summary of the method: as §2

[5] = biological target: T4, caspase-10 (Homo sapiens, UniProt Q92851); assay: as above; details: read-out: kinact/Ki C10
T4 sequence (Q92851 220-415 limits assumed): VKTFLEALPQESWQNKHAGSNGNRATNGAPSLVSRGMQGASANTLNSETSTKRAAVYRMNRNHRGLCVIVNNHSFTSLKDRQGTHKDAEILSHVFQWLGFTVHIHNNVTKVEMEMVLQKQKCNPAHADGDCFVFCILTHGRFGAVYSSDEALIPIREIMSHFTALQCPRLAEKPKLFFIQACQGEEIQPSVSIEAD
T4 sequence (Q92851 416-521 limits assumed): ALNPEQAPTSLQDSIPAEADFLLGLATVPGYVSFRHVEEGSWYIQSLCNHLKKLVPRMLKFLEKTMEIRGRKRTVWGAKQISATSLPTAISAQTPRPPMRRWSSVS
Summary of the method: as §2

[6] = biological target: T5, caspase-9 (Homo sapiens, UniProt P55211); assay: as above; details: read-out: kinact/Ki C9
T5 sequence (P55211 1-315 limits assumed): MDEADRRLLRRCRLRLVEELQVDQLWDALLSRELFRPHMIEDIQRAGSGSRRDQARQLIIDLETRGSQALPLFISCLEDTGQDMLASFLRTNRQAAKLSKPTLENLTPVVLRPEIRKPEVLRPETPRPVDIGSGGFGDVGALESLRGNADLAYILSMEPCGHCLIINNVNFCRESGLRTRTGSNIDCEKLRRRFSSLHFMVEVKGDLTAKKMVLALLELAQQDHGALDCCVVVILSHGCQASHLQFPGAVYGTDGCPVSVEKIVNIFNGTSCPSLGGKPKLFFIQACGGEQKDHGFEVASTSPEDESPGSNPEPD
T5 sequence (P55211 331-416 limits assumed): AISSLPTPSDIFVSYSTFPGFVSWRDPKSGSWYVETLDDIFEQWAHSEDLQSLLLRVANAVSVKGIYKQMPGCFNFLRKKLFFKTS
Summary of the method: as §2

[7] = biological target: T1, caspase-3; details: cited from earlier work

Chain of caspase-8 (Q14790 217-374 limits assumed): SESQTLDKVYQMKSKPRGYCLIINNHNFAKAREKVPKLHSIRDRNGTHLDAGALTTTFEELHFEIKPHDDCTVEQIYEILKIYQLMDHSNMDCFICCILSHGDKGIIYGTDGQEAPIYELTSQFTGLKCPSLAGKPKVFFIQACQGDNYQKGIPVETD
Chain of caspase-8 (Q14790 385-479 limits assumed): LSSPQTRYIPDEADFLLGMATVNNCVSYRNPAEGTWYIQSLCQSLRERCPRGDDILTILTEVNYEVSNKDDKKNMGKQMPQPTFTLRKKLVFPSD

With `Cc1ccc(C(=O)OCC(=O)[C@@H](CC(=O)O)NC(=O)[C@@H](Cc2ccccc2)NC(=O)C[C@@H](CC(C)C)NC(=O)[C@@H](CC(=O)O)NC(=O)[C@@H](Cc2cccnc2)NC(=O)CCCCCNC(=O)CCCCCNC(=O)CCCc2cn(CCF)nn2)s1` [Inhibitor 1, (3R,6R,10R,13R,16R)-6-benzyl-13-(carboxymethyl)-35-(1-(2-fluoroethyl)-1H-1,2,3-triazol-4-yl)-10-isobutyl-3-(2-((5-methylthiophene-2-carbonyl)oxy)acetyl)-5,8,12,15,18,25,32-heptaoxo-16-(pyridin-3-ylmethyl)-4,7,11,14,17,24,31-heptaazapentatriacontanoic acid] ({X3-Ahx-Ahx}-[d3Pal][dD][d(β3hL)][dF]-X4) as the compound, how does the kinact/KI [1] read?
The kinact/KI was 73500 M⁻¹ s⁻¹.

And the kinact/KI [2]?
The kinact/KI was 200 M⁻¹ s⁻¹.

And the kinact/KI [3]?
The kinact/KI was 200 M⁻¹ s⁻¹.

What does the source list for `Cc1cccc(C)c1C(=O)OCC(=O)[C@@H](CC(=O)O)NC(=O)[C@@H](Cc1ccccc1)NC(=O)C[C@@H](CC(C)C)NC(=O)[C@@H](CC(=O)O)NC(=O)[C@@H](Cc1cccnc1)NC(=O)CCCCCNC(=O)CCCCCNC(=O)CCCc1cn(CCF)nn1` [Inhibitor 3, (3R,6R,10R,13R,16R)-6-benzyl-13-(carboxymethyl)-3-(2-((2,6-dimethylbenzoyl)oxy)acetyl)-35-(1-(2-fluoroethyl)-1H-1,2,3-triazol-4-yl)-10-isobutyl-5,8,12,15,18,25,32-heptaoxo-16-(pyridin-3-ylmethyl)-4,7,11,14,17,24,31-heptaazapentatriacontanoic acid] ({X3-Ahx-Ahx}-[d3Pal][dD][d(β3hL)][dF]-X5)?
kinact/KI [1]: 206000 M⁻¹ s⁻¹; kinact/KI [2]: 1000 M⁻¹ s⁻¹; kinact/KI [3]: 5400 M⁻¹ s⁻¹

With `Cc1ccc(C(=O)OCC(=O)[C@H](CC(=O)O)NC(=O)[C@H](Cc2ccccc2)NC(=O)[C@H](Cc2c(F)c(F)c(F)c(F)c2F)NC(=O)[C@H](CC(=O)O)NC(=O)[C@H](Cc2cccnc2)NC(=O)CNC(=O)[C@H](CCC(=O)O)NC(=O)CNC(=O)Cn2cc(CCCF)nn2)s1` [Inhibitor 4, (3S,6S,9S,12S,15S,21S)-6-benzyl-12-(carboxymethyl)-21-(2-(2-(4-(3-fluoropropyl)-1H-1,2,3-triazol-1-yl)acetamido)acetamido)-3-(2-((5-methylthiophene-2-carbonyl)oxy)acetyl)-5,8,11,14,17,20-hexaoxo-9-((perfluorophenyl)methyl)-15-(pyridin-3-ylmethyl)-4,7,10,13,16,19-hexaazatetracosanedioic acid] (X1-GEG[3Pal]D[Phe(F5)]F-{AspCH2OCO(5-Me-thien-2-yl)}) as the compound, how does the kinact/KI [4] read?
Its kinact/KI is 7200 M⁻¹ s⁻¹.

What about the kinact/KI [5] of the same compound?
The kinact/KI was 700 M⁻¹ s⁻¹.

What about the kinact/KI [1] of the same compound?
Its kinact/KI is 863000 M⁻¹ s⁻¹.

And the kinact/KI [2]?
Its kinact/KI is 71400 M⁻¹ s⁻¹.

And the kinact/KI [3]?
The kinact/KI was 200 M⁻¹ s⁻¹.

And the kinact/KI [6]?
The kinact/KI was 800 M⁻¹ s⁻¹.

Which results are given for `Cc1ccc(C(=O)OCC(=O)[C@H](CC(=O)O)NC(=O)[C@H](Cc2ccccc2)NC(=O)[C@H](Cc2c(F)c(F)c(F)c(F)c2F)NC(=O)[C@H](CC(=O)O)NC(=O)[C@H](Cc2cccnc2)NC(=O)CCOCCOCCOCCOCCn2cc(CCCF)nn2)s1` [Inhibitor 5, (17S,20S,23S,26S,29S)-26-benzyl-20-(carboxymethyl)-1-(4-(3-fluoropropyl)-1H-1,2,3-triazol-1-yl)-29-(2-((5-methylthiophene-2-carbonyl)oxy)acetyl)-15,18,21,24,27-pentaoxo-23-((perfluorophenyl)methyl)-17-(pyridin-3-ylmethyl)-3,6,9,12-tetraoxa-16,19,22,25,28-pentaazahentriacontan-31-oic acid] (X2-[3Pal]D[Phe(F5)]F-{AspCH2OCO(5-Me-thien-2-yl)})?
kinact/KI [4]: 13500 M⁻¹ s⁻¹; kinact/KI [5]: 600 M⁻¹ s⁻¹; kinact/KI [1]: 1.25e+06 M⁻¹ s⁻¹; kinact/KI [2]: 106000 M⁻¹ s⁻¹; kinact/KI [3]: 300 M⁻¹ s⁻¹; kinact/KI [6]: 1000 M⁻¹ s⁻¹

Which kinact/KI [4] does the source give for `Cc1ccc(C(=O)OCC(=O)[C@H](CC(=O)O)NC(=O)[C@H](Cc2ccccc2)NC(=O)[C@H](Cc2c(F)c(F)c(F)c(F)c2F)NC(=O)[C@H](CC(=O)O)NC(=O)[C@H](Cc2cccnc2)NC(=O)CCCCCNC(=O)Cn2cc(CCCF)nn2)s1` [Inhibitor 6, (11S,14S,17S,20S,23S)-20-benzyl-14-(carboxymethyl)-1-(4-(3-fluoropropyl)-1H-1,2,3-triazol-1-yl)-23-(2-((5-methylthiophene-2-carbonyl)oxy)acetyl)-2,9,12,15,18,21-hexaoxo-17-((perfluorophenyl)methyl)-11-(pyridin-3-ylmethyl)-3,10,13,16,19,22-hexaazapentacosan-25-oic acid] ({X1-Ahx}-[3Pal]D[Phe(F5)]F-{AspCH2OCO(5-Me-thien-2-yl)}) here?
Its kinact/KI is 7700 M⁻¹ s⁻¹.

And the kinact/KI [5]?
The kinact/KI was 900 M⁻¹ s⁻¹.

And the kinact/KI [1]?
Its kinact/KI is 851000 M⁻¹ s⁻¹.

What about the kinact/KI [2] of the same compound?
The kinact/KI was 108000 M⁻¹ s⁻¹.

What about the kinact/KI [3] of the same compound?
The kinact/KI was 200 M⁻¹ s⁻¹.

And the kinact/KI [6]?
The kinact/KI was 900 M⁻¹ s⁻¹.

With `Cc1ccc(C(=O)OCC(=O)[C@H](CC(=O)O)NC(=O)[C@H](Cc2ccccc2)NC(=O)[C@H](Cc2c(F)c(F)c(F)c(F)c2F)NC(=O)[C@H](CC(=O)O)NC(=O)[C@H](Cc2cccnc2)NC(=O)CNC(=O)CNC(=O)CNC(=O)Cn2cc(CCCF)nn2)s1` [Inhibitor 7, (13S,16S,19S,22S,25S)-22-benzyl-16-(carboxymethyl)-1-(4-(3-fluoropropyl)-1H-1,2,3-triazol-1-yl)-25-(2-((5-methylthiophene-2-carbonyl)oxy)acetyl)-2,5,8,11,14,17,20,23-octaoxo-19-((perfluorophenyl)methyl)-13-(pyridin-3-ylmethyl)-3,6,9,12,15,18,21,24-octaazaheptacosan-27-oic acid] (X1-GGG[3Pal]D[Phe(F5)]F-{AspCH2OCO(5-Me-thien-2-yl)}) as the compound, how does the kinact/KI [4] read?
The kinact/KI was 15200 M⁻¹ s⁻¹.

And the kinact/KI [5]?
The kinact/KI was 1000 M⁻¹ s⁻¹.

What about the “inactivation rate on caspase-3 as compared to caspase-7” value ([1]; ratio of kinact/Ki) of the same compound?
Its value is 14 times.

And the kinact/KI [1]?
The kinact/KI was 1.62e+06 M⁻¹ s⁻¹.

And the kinact/KI [2]?
Its kinact/KI is 117000 M⁻¹ s⁻¹.

And the kinact/KI [3]?
Its kinact/KI is 300 M⁻¹ s⁻¹.

And the kinact/KI [6]?
Its kinact/KI is 700 M⁻¹ s⁻¹.

What does the source list for `Cc1ccc(C(=O)OCC(=O)[C@H](CC(=O)O)NC(=O)[C@H](Cc2ccccc2)NC(=O)[C@H](Cc2c(F)c(F)c(F)c(F)c2F)NC(=O)[C@H](CC(=O)O)NC(=O)[C@H](Cc2cccnc2)NC(=O)Cn2cc(CCCF)nn2)s1` [Inhibitor 8, (4S,7S,10S,13S,16S)-13-benzyl-7-(carboxymethyl)-1-(4-(3-fluoropropyl)-1H-1,2,3-triazol-1-yl)-16-(2-((5-methylthiophene-2-carbonyl)oxy)acetyl)-2,5,8,11,14-pentaoxo-10-((perfluorophenyl)methyl)-4-(pyridin-3-ylmethyl)-3,6,9,12,15-pentaazaoctadecan-18-oic acid] (X1-[3Pal]D[Phe(F5)]F-{AspCH2OCO(5-Me-thien-2-yl)})?
kinact/KI [4]: 5600 M⁻¹ s⁻¹; kinact/KI [5]: 700 M⁻¹ s⁻¹; kinact/KI [1]: 549000 M⁻¹ s⁻¹; kinact/KI [2]: 61000 M⁻¹ s⁻¹; kinact/KI [6]: 400 M⁻¹ s⁻¹

Which “efficiency in inactivation of caspase-3, less than Ac-DEVD-KE” value ([7]; ref Solania et al. [2019]) does the source give for “Ac-3Pal-Asp-βhLeu-Phe-Asp-KE [Ac-DW3-KE]” here?
Its value is 500 times.

And the “selectivity for caspase-3 against caspase-7” value ([7]; ref Vickers et al. [2013])?
The value was 120 fold.

What about the “selectivity for caspase-3 against caspase-8” value ([7]; ref Vickers et al. [2013]) of the same compound?
The value was 58 fold.
